Laboratory results as given in ChEMBL document CHEMBL1122849, “Synthesis and properties of bis(2,2-dimethylaziridinyl)phosphinic amides: a series of new antineoplastic agents” (1985).
Several values for one entry are separate records, joined by “and”; a condition that tells them apart may be missing. Identical values can stand only once.

How the values were obtained:
B16 [1] = assay: Compound was evaluated for the antineoplastic activity on B16 Melanoma cells at the optimal dose of 80 mg/kg through intraperitoneal route on days 1,5,9; assay type: functional, Mus musculus
Mus musculus [2] = species on record: Mus musculus; assay: Tumor free mice out of 6 surviving to day 30 or beyond was determined; assay type: functional
Outline: (§1)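 Surviving mice were autopsied when the experiment ended. A mouse was scored cured if tumor-free with no visible disease at day 30 (P388, L1210) or day 60 (B16, C26, M109). Groups held 6, 10 or 8 mice.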

P388 [3] = assay: Compound was evaluated for the antineoplastic activity against P388 leukemia at an optimal dose of 256 mg/kg administered intraperitoneally; assay type: functional, Mus musculus; conditions: route intraperitoneal
Colon 26 [4] = assay: Antitumor activity against C26 implants through intraperitoneal route along with the optimal dose of 50 mg/kg through intraperitoneal injection on 1,4 days; assay type: functional, Mus musculus
Mus musculus [5] = species on record: Mus musculus; assay: Tumor free mice out of 10 surviving to day 60 was determined; assay type: functional; outline: as §1
P388 [6] = assay: Compound was evaluated for the antineoplastic activity against P388 leukemia at an optimal dose of 64 mg/kg administered intraperitoneally; assay type: functional, Mus musculus; conditions: route intraperitoneal
B16 [7] = assay: Compound was evaluated for the antineoplastic activity on B16 Melanoma cells at the optimal dose of 120 mg/kg through intraperitoneal route on days 1,5,9; assay type: functional, Mus musculus
B16 [8] = assay: Compound was evaluated for the antineoplastic activity on B16 Melanoma cells at the optimal dose of 160 mg/kg through intraperitoneal route on days 1,5,9; assay type: functional, Mus musculus
B16 [9] = assay: Compound was evaluated for the antineoplastic activity on B16 Melanoma cells at the optimal dose of 18 mg/kg through intraperitoneal route on days 1,5, 9; assay type: functional, Mus musculus
B16 [10] = assay: Compound was evaluated for the antineoplastic activity on B16 Melanoma cells at the optimal dose of 24 mg/kg through intraperitoneal route on days 1,5,9; assay type: functional, Mus musculus
B16 [11] = assay: Compound was evaluated for the antineoplastic activity on B16 Melanoma cells at the optimal dose of 36 mg/kg through intraperitoneal route on days 1,5, 9; assay type: functional, Mus musculus
B16 [12] = assay: Compound was evaluated for the antineoplastic activity on B16 Melanoma cells at the optimal dose of 100 mg/kg through intraperitoneal route on days 1,5,9; assay type: functional, Mus musculus
Colon 26 [13] = assay: Antitumor activity against C26 implants through intraperitoneal route along with the optimal dose of 120 mg/kg through intraperitoneal injection on 5,8 days; assay type: functional, Mus musculus
Colon 26 [14] = assay: Antitumor activity against C26 implants through subcutaneous route along with the optimal dose of 120 mg/kg through intraperitoneal injection on 5,8 days; assay type: functional, Mus musculus
M109 [15] = assay: Antitumor activity against M109 implants through intraperitoneal route along with the optimal dose of 150 mg/kg through intraperitoneal route on 1,4 days; assay type: functional, Mus musculus
M109 [16] = assay: Antitumor activity against M109 implants through subcutaneous route along with the optimal dose of 100 mg/kg through intraperitoneal route on 1,4 days; assay type: functional, Mus musculus
P388 [17] = assay: Compound was evaluated for the antineoplastic activity against P388 leukemia at an optimal dose of 80 mg/kg administered intraperitoneally; assay type: functional, Mus musculus; conditions: route intraperitoneal
B16 [18] = assay: (§2) Compound was evaluated for the antineoplastic activity on B16 Melanoma cells at the optimal dose of 40 mg/kg through intraperitoneal route on days 1,5,9; assay type: functional, Mus musculus
B16 [19] = assay: Compound was evaluated for the antineoplastic activity on B16 Melanoma cells at the optimal dose of 50 mg/kg through intraperitoneal route on days 1,5,9; assay type: functional, Mus musculus
B16 [20] = assay: as §2; assay type: functional, Mus musculus; remark: listed apart in the source
Colon 26 [21] = assay: Antitumor activity against C26 implants through intraperitoneal route along with the optimal dose of 120 mg/kg through intraperitoneal injection on 1,4 days; assay type: functional, Mus musculus
Colon 26 [22] = assay: Antitumor activity against C26 implants through intraperitoneal route along with the optimal dose of 80 mg/kg through intraperitoneal injection on 1,4 days; assay type: functional, Mus musculus
Colon 26 [23] = assay: Antitumor activity against C26 implants through subcutaneous route along with the optimal dose of 50 mg/kg through intraperitoneal injection on 1,4 days; assay type: functional, Mus musculus
L1210 [24] = assay: Compound was evaluated for the antineoplastic activity on L1210 leukemia cell line at the optimal dose of 60 mg/kg administered intraperitoneally on day 1 following intraperitoneal implant of 10e 6 L1210 cells, in six mice; assay type: functional, Mus musculus
M109 [25] = assay: Antitumor activity against M109 implants through subcutaneous route along with the optimal dose of 70 mg/kg through intraperitoneal route on 1,4 days; assay type: functional, Mus musculus
M109 [26] = assay: Antitumor activity against M109 implants through subcutaneous route along with the optimal dose of 70 mg/kg through intravenously route on 1,4 days; assay type: functional, Mus musculus; conditions: route intravenous
Mus musculus [27] = species on record: Mus musculus; assay: Tumor free mice out of 8 surviving to day 60 or beyond was determined; assay type: functional; outline: as §1
P388 [28] = assay: Compound was evaluated for the antineoplastic activity against P388 leukemia at an optimal dose of 100 mg/kg administered intraperitoneally; assay type: functional, Mus musculus; conditions: route intraperitoneal
B16 [29] = assay: Compound was evaluated for the antineoplastic activity on B16 Melanoma cells at the optimal dose of 60 mg/kg through intraperitoneal route on days 1,5,9; assay type: functional, Mus musculus
B16 [30] = assay: Compound was evaluated for the antineoplastic activity on B16 Melanoma cells at the optimal dose of 10 mg/kg through intraperitoneal route on days 1,5,9; assay type: functional, Mus musculus
Colon 26 [31] = assay: Antitumor activity against C26 implants through subcutaneous route along with the optimal dose of 60 mg/kg through intraperitoneal injection on 1,4 days; assay type: functional, Mus musculus
L1210 [32] = assay: Compound was evaluated for the antineoplastic activity on L1210 leukemia cell line at the optimal dose of 180 mg/kg administered intraperitoneally on day 1 following intraperitoneal implant of 10e 6 L1210 cells, in six mice.9; assay type: functional, Mus musculus
P388 [33] = assay: Compound was evaluated for the antineoplastic activity against P388 leukemia at an optimal dose of 128 mg/kg administered intraperitoneally; assay type: functional, Mus musculus; conditions: route intraperitoneal
Colon 26 [34] = assay: Antitumor activity against C26 implants through intraperitoneal route along with the optimal dose of 60 mg/kg through intraperitoneal injection on 1,4 days; assay type: functional, Mus musculus
Colon 26 [35] = assay: Antitumor activity against C26 implants through subcutaneous route along with the optimal dose of 25 mg/kg through intraperitoneal injection on 1,4 days; assay type: functional, Mus musculus
L1210 [36] = assay: Compound was evaluated for the antineoplastic activity on L1210 leukemia cell line at the optimal dose of 180 mg/kg administered intraperitoneally on day 1 following intraperitoneal implant of 10e 6 L1210 cells, in six mice; assay type: functional, Mus musculus

COCCCNP(=O)(N1CC1(C)C)N1CC1(C)C (stereo not drawn)
T/C (B16 [1]): 160%
Survivors (Mus musculus [2]): 1
T/C (P388 [3]): 225%

CN(C)CCCNP(=O)(N1CC1(C)C)N1CC1(C)C (stereo not drawn)
T/C (B16 [1]; 80 mg/kg): 210% and 172%
T/C (Colon 26 [4]): 170%
Survivors (Mus musculus [5]): 2
T/C (P388 [6]): 231%

CCCNP(=O)(N1CC1(C)C)N1CC1(C)C (stereo not drawn)
T/C (B16 [1]): 162%
T/C (B16 [7]): 144%
Survivors (Mus musculus [2]): 2
T/C (P388 [3]): 363%

CC1(C)CN1P(=O)(N1CCOCC1)N1CC1(C)C (stereo not drawn)
T/C (P388 [3]): 247%
T/C (B16 [8]): 160%

O=C(O)CCCc1ccc(N(CCCl)CCCl)cc1 [CHLORAMBUCIL]
T/C (B16 [9]): 132%
T/C (B16 [10]): 121%
T/C (B16 [11]): 125%

CCOP(=O)(N1CC1(C)C)N1CC1(C)C (stereo not drawn)
T/C (B16 [12]): 188% and 119%
T/C (Colon 26 [13]): 144%
T/C (Colon 26 [14]): 130%
T/C (M109 [15]): 146%
T/C (M109 [16]): 104%
Survivors (Mus musculus [2]): 2
T/C (P388 [17]): 272%

CC1(C)CN1P(N)(=O)N1CC1(C)C (stereo not drawn)
T/C (B16 [1]): 210%
T/C (B16 [18]): 110%
T/C (B16 [19]): 123%
T/C (B16 [20]): 214%
T/C (B16 [12]): 310% and 181%
T/C (B16 [7]; 120 mg/kg): 191% and 180%
T/C (Colon 26 [21]): 190%
T/C (Colon 26 [22]): 221%
T/C (Colon 26 [23]): 127%
T/C (L1210 [24]): 164%
T/C (M109 [15]): 157%
T/C (M109 [25]): 99%
T/C (M109 [26]): 104%
Survivors (Mus musculus [5]): 3 and 2
Survivors (Mus musculus [27]): 3 and 2
T/C (P388 [3]): 206%

CCOC(=O)NP(=O)(N1CC1(C)C)N1CC1(C)C (stereo not drawn) [METUREDEPA]
T/C (P388 [28]): 244%

CN(C)P(=O)(N1CC1(C)C)N1CC1(C)C (stereo not drawn)
T/C (B16 [29]): 118%
T/C (B16 [30]): 108%
T/C (B16 [7]): 153%
T/C (Colon 26 [22]): 127%
T/C (Colon 26 [31]): 125%
T/C (L1210 [32]): 207%
T/C (P388 [33]): 272%

CCNP(=O)(N1CC1(C)C)N1CC1(C)C (stereo not drawn)
T/C (B16 [7]): 148%
T/C (P388 [3]): 288%

CC1(C)CN1P(=O)(NC1CCCCC1)N1CC1(C)C (stereo not drawn)
T/C (P388 [3]): 106%

CN1CCN(P(=O)(N2CC2(C)C)N2CC2(C)C)CC1 (stereo not drawn)
T/C (B16 [1]): 170%
T/C (P388 [33]): 224%

CC1(C)CN1P(=O)(N1CCCCC1)N1CC1(C)C (stereo not drawn)
T/C (P388 [3]): 218%
T/C (B16 [8]): 132%

O=P1(N(CCCl)CCCl)NCCCO1 (stereo not drawn) [CYCLOPHOSPHAMIDE ANHYDROUS]
T/C (B16 [12]): 143% and 205%
T/C (B16 [7]): 180%
Survivors (Mus musculus [27]): 1

CCCCNP(=O)(N1CC1(C)C)N1CC1(C)C (stereo not drawn)
T/C (B16 [7]): 157%
T/C (P388 [3]): 238%

CNP(=O)(N1CC1(C)C)N1CC1(C)C (stereo not drawn)
T/C (B16 [29]): 120%
T/C (B16 [30]): 126%
T/C (B16 [7]): 153%
T/C (Colon 26 [34]): 166%
T/C (Colon 26 [35]): 151%
T/C (L1210 [36]): 207%
Survivors (Mus musculus [2]): 1
T/C (P388 [33]): 239%

CC1(C)CN1P(=O)(Nc1ccccc1)N1CC1(C)C (stereo not drawn) [PHOSPHINIC ANILIDE DERIVATE]
T/C (P388 [3]): 169%
